Series [1] concerns Staphylococcus aureus. In words: Antibacterial activity against ciprofloxacin resistant Staphylococcus aureus harboring ParCS80F and GyrAS84L double mutant assessed as inhibition of bacterial growth. Type of series: functional.
In series [2] the test system is Escherichia coli. In words: Antibacterial activity against Escherichia coli assessed as inhibition of bacterial growth. Type of series: functional. An outline of the steps:
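Run in duplicate, with the same result obtained in each trial.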

The subject of series [3] is Staphylococcus aureus. In words: Antibacterial activity against Staphylococcus aureus harboring RpoBH481Y/ParCS80F/GyrAS84L triple mutant assessed as inhibition of bacterial growth. Format: functional.
The test system of series [4] is Staphylococcus aureus. Briefly: Antibacterial activity against wild type Staphylococcus aureus assessed as inhibition of bacterial growth. Format: functional.
For series [5], the system named is Staphylococcus aureus. Briefly: Antibacterial activity against rifampicin resistant Staphylococcus aureus harboring RpoBH481Y mutant assessed as inhibition of bacterial growth. Format: functional.
Series [6] relates to HEK293. In words: Cytotoxicity against HEK293 cells. Format: toxicity, cell-based, Homo sapiens.

Converted amounts (≈) assume the structure as drawn.

Take `CC(=O)O[C@H]1[C@H](C)[C@H](O)[C@H](C)[C@@H](O)[C@@H](C(C)OC(=O)C(C)(C)CC(=O)O)/C=C/C=C(/C)C(=O)NC2=CC(=O)c3c(c(O)c(C)c4c3C(=O)[C@@](C)(O/C=C/[C@H](O[C@H]3C[C@@H]5OCO[C@@H]5[C@@H](C)O3)[C@H]1C)O4)C2=O` (some centres not stated): the MIC in series [1] was 0.25 µg/mL (≈ 0.255 µM); in series [2], over 64 µg/mL; in series [3], over 64 µg/mL; in series [4], 0.25 µg/mL (≈ 0.255 µM); in series [5], over 64 µg/mL.

For the molecule `CC(=O)O[C@H]1[C@H](C)[C@H](O)[C@H](C)[C@@H](O)[C@@H](C(C)OC(=O)C(C)(C)CC(=O)N2CCN(c3cc4c(cc3F)c(=O)c(C(=O)O)cn4C3CC3)CC2)/C=C/C=C(/C)C(=O)NC2=CC(=O)c3c(c(O)c(C)c4c3C(=O)[C@@](C)(O/C=C/[C@H](O[C@H]3C[C@@H]5OCO[C@@H]5[C@@H](C)O3)[C@H]1C)O4)C2=O` (some centres not stated), the minimal inhibitory concentration (MIC) in series [1] is 32 µg/mL (≈ 24.7 µM); in series [2] it was over 64 µg/mL; in series [3], over 64 µg/mL; in series [4], 16 µg/mL (≈ 12.4 µM); in series [5] it was over 64 µg/mL. In series [6], this molecule gave an IC50 of 23 µg/mL (≈ 17.8 µM).

For the molecule `CNC1CCCN(c2c(F)cc3c(=O)c(C(=O)O)cn(C4CC4)c3c2OC)C1` (configuration not stated) [BALOFLOXACIN], the MIC is 4 µg/mL (≈ 10.3 µM) in series [1]; 0.5 µg/mL (≈ 1.28 µM) in series [2]; 4 µg/mL (≈ 10.3 µM) in series [3]; 0.13 µg/mL (≈ 0.334 µM) in series [4]; 0.13 µg/mL (≈ 0.334 µM) in series [5].

Consider `N[C@@H]1CCCCN(c2c(F)cc3c(=O)c(C(=O)O)cn(C4CC4)c3c2Cl)C1` [BESIFLOXACIN], for which the minimal inhibitory concentration (MIC) is 0.5 µg/mL (≈ 1.27 µM) in series [1]; 0.25 µg/mL (≈ 0.635 µM) in series [2]; 0.5 µg/mL (≈ 1.27 µM) in series [3]; 0.031 µg/mL (≈ 0.0787 µM) in series [4]; 0.031 µg/mL (≈ 0.0787 µM) in series [5].

On to `O=C(O)c1cn(C2CC2)c2cc(N3CCNCC3)c(F)cc2c1=O` [CIPROFLOXACIN], for which the MIC in series [1] was 32 µg/mL (≈ 96.6 µM); in series [4], 0.25 µg/mL (≈ 0.754 µM); in series [5], 0.25 µg/mL (≈ 0.754 µM).

For `C[C@H]1NCc2cc(-c3ccc4c(=O)c(C(=O)O)cn(C5CC5)c4c3OC(F)F)ccc21` [GARENOXACIN], the MIC in series [1] came out at 0.5 µg/mL (≈ 1.17 µM); in series [2], 0.016 µg/mL (≈ 0.0375 µM); in series [3], 0.5 µg/mL (≈ 1.17 µM); in series [4], 0.016 µg/mL (≈ 0.0375 µM); in series [5] it was 0.016 µg/mL (≈ 0.0375 µM).

As to `COc1c(N2CCNC(C)C2)c(F)cc2c(=O)c(C(=O)O)cn(C3CC3)c12` (configuration not stated) [GATIFLOXACIN], the MIC is 2 µg/mL (≈ 5.33 µM) in series [1]; 0.016 µg/mL (≈ 0.0426 µM) in series [2]; 2 µg/mL (≈ 5.33 µM) in series [3]; 0.063 µg/mL (≈ 0.168 µM) in series [4]; 0.063 µg/mL (≈ 0.168 µM) in series [5].

Regarding `CO/N=C1\CN(c2nc3c(cc2F)c(=O)c(C(=O)O)cn3C2CC2)CC1CN` (configuration not stated) [GEMIFLOXACIN], the MIC in series [1] was 1 µg/mL (≈ 2.57 µM); in series [2] it was 0.0078 µg/mL (≈ 0.02 µM); in series [3], 1 µg/mL (≈ 2.57 µM); in series [4], 0.016 µg/mL (≈ 0.0411 µM); in series [5], 0.016 µg/mL (≈ 0.0411 µM).

For `COc1c(N2C[C@@H]3CCCN[C@@H]3C2)c(F)cc2c(=O)c(C(=O)O)cn(C3CC3)c12` [MOXIFLOXACIN], the minimal inhibitory concentration (MIC) in series [2] came to 0.031 µg/mL (≈ 0.0772 µM); in series [4], 0.016 µg/mL (≈ 0.0399 µM); in series [5] it was 0.016 µg/mL (≈ 0.0399 µM).

Regarding `C[C@H]1COc2c(C3(N)CC3)c(F)cc3c(=O)c(C(=O)O)cn1c23` [PAZUFLOXACIN], the MIC in series [1] came out at 4 µg/mL (≈ 12.6 µM); in series [2], 0.016 µg/mL (≈ 0.0503 µM); in series [3], 4 µg/mL (≈ 12.6 µM); in series [4], 0.13 µg/mL (≈ 0.408 µM); in series [5] it was 0.13 µg/mL (≈ 0.408 µM).

In the case of `N[C@@H]1[C@H]2CN(c3nc4c(cc3F)c(=O)c(C(=O)O)cn4-c3ccc(F)cc3F)C[C@@H]12` [TROVAFLOXACIN], the MIC turned out to be 1 µg/mL (≈ 2.4 µM) in series [1]; 0.0078 µg/mL (≈ 0.0187 µM) in series [2]; 1 µg/mL (≈ 2.4 µM) in series [3]; 0.0078 µg/mL (≈ 0.0187 µM) in series [4]; 0.016 µg/mL (≈ 0.0384 µM) in series [5].

The values above are taken from ChEMBL document CHEMBL5143539, “Synthesis and evaluation of dual-action kanglemycin-fluoroquinolone hybrid antibiotics” (Bioorg Med Chem Lett, 2022).
